≈ marks a conversion by molar mass, not a printed value. Calls of active or inactive are those of the source. No cut-off for these calls is given here.
Tests used:
Candida albicans = test: Antifungal activity against Candida albicans after 48 hrs by microtiter broth dilution method; type: functional
In short: (§1)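 Fungi were grown 24 h at 37 C under 5% CO2 in YPD (1% yeast, 2% peptone, 2% dextrose), then diluted 1:100 in saline and 1:100 in YPD to about 1000 CFU per inoculum. Inocula were added to two-fold serial dilutions in 96-well broth, with drug-free growth and sterility controls. Plates were incubated 48 h at 37 C under 5% CO2. MIC was the lowest concentration without visible turbidity.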

Aspergillus fumigatus = test: Antifungal activity against wild type Aspergillus fumigatus Af293 after 48 hrs by microtiter broth dilution method; type: functional; conditions: Af293, 48 h; in short: as §1
Bacillus subtilis = test: Antibacterial activity against Bacillus subtilis ATCC 6633 by two fold serial dilution technique; type: functional
In short: (§2)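 Compounds first screened by disk diffusion. Those giving inhibition zones above 15 mm were then tested for bacteriostatic MIC by two-fold serial dilution.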

Staphylococcus aureus = test: Antibacterial activity against Staphylococcus aureus ATCC 29213 by two fold serial dilution technique; type: functional; in short: as §2
Pseudomonas aeruginosa = test: Antibacterial activity against Pseudomonas aeruginosa ATCC […] by two fold serial dilution technique; type: functional, organism-based; in short: as §2
[1] = Cytotoxicity against mouse EAC at 25 to 100 uM after 2 hrs by trypan blue staining based hemocytometer analysis; type: functional, Ehrlich
In short: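 Ehrlich ascites cells were aspirated aseptically from a donor animal's peritoneal fluid and kept in RPMI 1640 with 10% FBS. Cells were exposed to compounds at three levels (100, 50, 25) prepared in DMSO/RPMI-1640 for 2 h at 37 C in humidified 5% CO2. Viability was scored by trypan blue exclusion on a hemocytometer; untreated control viability exceeded 95%.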

MIC (Candida albicans) [µg/mL] | MIC (Aspergillus fumigatus) [µg/mL] | MIC (Bacillus subtilis) [µg/mL] | MIC (Staphylococcus aureus) [µg/mL] | MIC (Pseudomonas aeruginosa) | Structure (SMILES) | Activity [1] [%]
2000 (≈ 9250 µM) | 2000 (≈ 9250 µM) | 46 (≈ 213 µM) | 52 (≈ 240 µM) | inactive | CC1=C(C)[C@@](C)(c2ccc(CO)cc2)CC1 | –
120 (≈ 550 µM) | 200 (≈ 916 µM) | 39 (≈ 179 µM) | 31 (≈ 142 µM) | inactive | CC1=C(C)[C@@](C)(C2=CCC(CO)=CC2)CC1 | 79.9
70 (≈ 327 µM) | 100 (≈ 467 µM) | 35 (≈ 163 µM) | 27 (≈ 126 µM) | inactive | CC1=C(C)[C@@](C)(c2ccc(C=O)cc2)CC1 [ISOLAURELDEHYDE] | 83.1

Structure (SMILES) | MIC (Candida albicans) [µg/mL] | MIC (Aspergillus fumigatus) [µg/mL] | MIC (Bacillus subtilis) [µg/mL] | MIC (Staphylococcus aureus) [µg/mL] | MIC (Pseudomonas aeruginosa) | Activity [1] [%]
CC(=O)N1CCN(c2ccc(OCC3COC(Cn4ccnc4)(c4ccc(Cl)cc4Cl)O3)cc2)CC1 (centres undefined) [KETOCONAZOLE] | 40 (≈ 75.3 µM) | 40 (≈ 75.3 µM) | – | – | – | –

From ChEMBL document CHEMBL2062473, “Laurene-type sesquiterpenes from the Red Sea red alga Laurencia obtusa as potential antitumor-antimicrobial agents” (2012)
